# Compounds with a hit are over-represented: about 4.9% of the library has one in this group of screens.
# APP 5'UTR act = APP 5'UTR luciferase reporter activation | SH-SY5Y APP 5'UTR luciferase reporter, luminescence; zero percent = DMSO vehicle wells | activation, % at 2 µM | hit rate 1% among 190,000 | AID 1276;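 active = activation above a set limit, based on mean plus 3 SD of controls, cut at about 140% in these data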
# NF-kB neuron act = raises NF-kB expression in human neuronal cells | NF-kB reporter expression; active compounds read high | fold change at 12.5 µM | hit rate 1.6% among 190,000 | AID 1239; in the data active = fold change above about 3.3
# STAT3 activator = increases IL-6 driven STAT3 reporter signal | U3A cells, IL-6 STAT3-luciferase reporter, luminescence; 100% = signal with IL-6 EC80 alone | activation (% of control), % at 5.6 µM | hit rate 0.91% among 190,000;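 active = activation above the screen-wide mean of compound activation plus 3 SD, cut at about 130% in these data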;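 also: 0% = background luminescence of wells with medium and substrate only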
#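 system = STAT3-luciferase reporter U3A cells | reagent = IL-6 stimulus at 33 ng/mL final | timing = 1 h compound pre-exposure, 6 h IL-6 stimulation, 37 °C | measured by = luminescence | evaluation = % activation versus median of IL-6-stimulated wells | control set = IL-6-only wells as 100% reference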
# STAT1 inh = STAT1 signaling inhibition; AID 920; inhibition, % at 5.5 µM; NIH 3T3 STAT1-luciferase reporter, IFN-gamma, luminescence; hit rate 0.35% among 200,000;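 active = inhibition above a set limit, the mean inhibition across all tested compounds plus 3 SD, cut at about 34% in these data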;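 also: 0% = IFN-gamma with DMSO and 100% = IFN-gamma with 300 µM nifuroxazide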
# STAT1 activator = increases IFN-gamma driven STAT1 reporter signal | NIH 3T3 STAT1-luciferase reporter, luminescence; 100% = IFN-gamma alone, no compound | activation (% of control), % at 5.5 µM | hit rate 2.6% among 200,000 | AID 932;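 active = activation above the screen-wide mean activation plus 3 SD, cut at about 130% in these data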;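 also: raw ratio to IFN-gamma control signal so 100% means no change and 0% no light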
# STAT3 inh = reduces IL-6 driven STAT3 reporter signal. U3A cells, IL-6 STAT3-luciferase reporter, luminescence; host cell line lacks STAT1. inhibition, % at 5.5 µM. hit rate 0.89% among 190,000;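 active = inhibition above the mean inhibition across all screened compounds plus 3 SD, cut at about 44% in these data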;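 also: 0% = DMSO only wells and 100% = 100 µM nifuroxazide control wells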
# * = called active by the depositor; nt = not tested or not shown.
SMILES,APP 5'UTR act,NF-kB neuron act,STAT3 activator,STAT1 inh,STAT1 activator,STAT3 inh
COC(=O)C(Sc1nc(C)cc(C)c1C#N)c1ccccc1 (stereo not drawn),25,1.6,94,1,99,17
Cc1cc(C)n2c(=O)c3ccc(Cl)cc3nc2c1C#N,-4,1.1,98,-11,108,12
Cc1oc(CSCC2CCCO2)cc1C(=O)O (stereo not drawn),13,1.1,103,-52,148*,0
CC1CCN(c2nc3ccc(C(=O)O)cc3s2)CC1,-46,6.7*,13,80*,26,109*
COc1nc(-c2ccccc2)ccc1-c1noc(-c2ccco2)n1,10,3.7*,100,-50,145*,5
O=S(=O)(Nc1ccc(-c2cn3ccsc3n2)cc1)c1ccc2c(c1)OCCO2,14,1.8,95,-1,101,14
CCCCn1c(-c2ccccc2)cnc1SCC(=O)NCCc1ccc(OC)c(OC)c1,nt,1.1,112,-38,134*,-9
Cc1cc(N2CCN(C(c3ccccc3)c3ccccc3)CC2)n2ncnc2n1,-2,0.97,99,-7,106,4
CCN(CC(=O)Nc1ccc(Cl)c(S(=O)(=O)N(C)C)c1)CC(=O)NC(C)C,23,1.1,97,3,97,11
O=c1c2ccccc2ncn1-c1ccccc1C(F)(F)F,9,1.1,104,4,95,0
Cc1cc(NC(=S)NC(=O)C2CC2)ccc1Br,48,2.2,119,-43,139*,-29
COC(=O)c1cc(C#N)c(N2CC(C)OC(C)C2)nc1C (stereo not drawn),-18,1,92,-1,100,17
Clc1ccc(OCc2cc(-c3ccccc3)no2)cc1Cl,12,1.8,92,-10,109,15
COc1cccc(-c2noc(-c3ccc(Cl)nc3)n2)c1,124,4.9*,144*,-58,151*,-35
COc1ccc(/C=C/C(=O)Nc2ccccc2C(=O)O)cc1,152*,3,58,39*,63,51*
COc1cc(CNc2ccc(N3CCCC3)cc2)ccc1OCc1ccccc1,84,1.1,134*,-24,121,-31
O=C(/C=C/c1cccs1)c1cc(Cl)ccc1O,24,1.2,94,0,99,9
Cc1ccc(C(=O)Nc2nc3ccccc3n2CCN2CCCC2)cc1,130,3,157*,-45,141*,-61
O=C(C1CCCN(CCCc2ccccc2)C1)N1CCCCCC1 (stereo not drawn),-1,0.8,107,-1,100,-5
CCOC(=O)/C=C1\SCC(=O)N1CC(=O)Nc1cccc(F)c1,0,nt,105,-1,101,0
O=C(Nc1ccc(O)cc1)c1cc2ccccc2c(=O)s1,56,3,89,-26,122,16
C/C(=N/OC(=O)C1CC1)c1cc(-c2ccc(Cl)cc2)no1,88,2.5,108,-42,136*,-4
CCOC(=O)c1cc(C(=O)c2ccccc2O)cn2c(=O)c3c(C)c(C)sc3nc12,14,0.69,96,-5,101,10
O=C(N/N=C/C=C\c1ccco1)c1cccs1,24,2.1,101,-35,130*,5
Cn1cccc1/C=N\NC(=O)Cc1ccc(Br)c2ccccc12,5,0.91,70,31,71,41
SMILES,APP 5'UTR act,NF-kB neuron act,STAT3 activator,STAT1 inh,STAT1 activator,STAT3 inh
CC1CC(C)CN(c2ncnc3c2cnn3-c2ccc(Cl)cc2)C1 (stereo not drawn),233*,0.87,101,-18,118,-1
COc1ccc(N2C(=O)c3ccccc3NC23CCC(C)CC3)cc1 (stereo not drawn),-3,2,109,-8,107,-11
CCCCN=c1scc(-c2ccc3c(c2)NC(=O)CO3)n1N=C1CCCC1,8,0.5,83,13,88,24
COc1ccc(CNCc2cccc(Oc3ccccc3)c2)cc1,-16,1.3,96,3,96,10
Nc1c(C(=O)Nc2ccc(F)cc2)sc(=S)n1-c1ccccc1F,58,1.7,101,-35,131*,10
COc1ccc(NC(=O)c2c(NC(=O)CCC(=O)O)sc(-c3ccccc3)c2C)cc1,-16,1.1,95,-5,103,8
O=C(c1sc2cc(F)ccc2c1Cl)N1CCN(c2ccccc2)CC1,-10,1.5,93,4,96,7
CC1(C)CC(=O)CC(=O)/C1=N\Nc1c(Cl)cc(Cl)cc1Cl,4,1.7,100,-2,102,5
Cc1cc(C(=O)COC(=O)c2ccc(Br)o2)c(C)n1C,71,4*,100,-37,135*,6
c1ccc(CN=C2NN=C(c3cc4ccccc4o3)CS2)cc1,18,1.4,102,-12,111,2
O=C1NN(c2ccccc2)C(=O)/C1=C/c1coc2ccccc2c1=O,47,0.76,120,-52,146*,-20
Clc1cc(Sc2ccc(Br)cc2)nnc1-c1ccccc1,-4,0.78,138*,2,98,-48
CN1C(=O)/C(=C/c2ccccc2OCc2ccccc2F)NC1=S,-4,1.1,101,6,95,4
CCc1cc2c(=O)n(-c3ccc(C)cc3)cnc2s1,93,4.2*,100,-42,139*,3
COc1ccc(-c2nnc(SCC(=O)c3cc(C)n(Cc4cccs4)c3C)o2)cc1,5,1.8,104,2,98,-1
Nc1nc2c(s1)CCc1c-2cnn1-c1ccccc1,138*,3.4*,98,-60,155*,6
CC(=O)Oc1c(C)cc(Cl)cc1C(=O)Nc1ccc([N+](=O)[O-])cc1Cl,32,0.87,63,3,97,46*
Oc1ccc(O)c(Cc2nc3ccccc3s2)c1,12,1.9,89,15,87,18
O=c1oc2ccccc2cc1N1CCOCC1,9,1.1,97,-7,107,3
CN1C(=C2C(=O)OC(C)(C)OC2=O)Sc2ccccc21,30,1.6,95,-33,130*,9
Cc1cccc(N(C(=O)c2nsc(Cl)c2Cl)C(C(=O)NC2CCCC2)c2ccc(O)cc2)c1 (stereo not drawn),11,1,102,7,93,-3
Fc1ccccc1-c1nc2ccccc2[nH]1,100,3.1,88,-39,134*,16
COc1ccc(CN2CCN(C(=O)c3ccc4nc(N5CCOCC5)sc4c3)CC2)c(OC)c1OC,-1,1.3,99,8,91,3
O=C(Nc1ccccc1F)c1ccc(CSc2ncccn2)cc1,155*,3.1,100,-43,138*,7
CC(=O)N(C)c1nc(N)n(-c2ccccc2)n1,8,1.2,101,-5,105,1
CCCS/C(N)=N/N=C/c1cc(C)ccc1O,150*,11*,101,-18,117,3
O=[N+]([O-])c1ccc(S(=O)(=O)NCCc2cn3ccccc3n2)cc1,-5,0.77,102,0,100,-3
COc1cccc(C2CCCN2Cc2nc(-c3cnccn3)no2)c1 (stereo not drawn),-12,0.91,106,-3,101,-4
CC(=O)c1cccc(NC(=O)c2cc(C(C)C)on2)c1,119,3.9*,86,-25,122,22
